The source of these data is PubChem BioAssay AID652279 (Broad Institute, 2013).

The structures appear in SMILES notation.

For the assay, the system named is T. cruzi CAI/72 in J774 macrophages, trypomastigote emergence, microscopy. Nature of the assay: intracellular T. cruzi relapse after drug removal – imaging, CAI/72 strain, J774 macrophages, dry powder, mechanism study, late-stage follow-up (AID 652279). As to conditions: hits give high values. In outline:
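System: Irradiated (9000 rad) J774 macrophages infected with T. cruzi CAI/72 | Detection: Daily microscopic scoring of trypomastigote appearance | Incubation: 1-week or 3-week dosing, then 31-day or 17-day drug-free follow-up | Doses: Compound renewed every 3 days from 24 h post-infection | Buffer or medium: RPMI-1640 supplemented with 5% fetal calf serum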

For the compound `CC(C)N1C[C@@H](CN(C)Cc2ccc(Cl)c(Cl)c2)Oc2c(NC(=O)c3ccncc3)cccc2C1=O`, the slope of emergence day vs concentration is 6.07.

Turning to `CN(C)C(=O)c1cccc(-c2ccc([C@H]3[C@H](CO)N4CCCCN(C(=O)C5CCC5)C[C@@H]34)cc2)c1`, the slope of emergence day vs concentration was 1.4.

For the compound `CC(C)N1C[C@@H](CN(C)Cc2ccc(Cl)cc2)Oc2c(NC(=O)c3ccncc3)cc(F)cc2C1=O`, the slope of emergence day vs concentration was 2.15.

As to `CC(C)N1C[C@@H](CN(C)CCc2ccc(Cl)cc2)Oc2c(NC(=O)c3ccncc3)cccc2C1=O`, the slope of emergence day vs concentration was 6.07.

With `CC(C)N1C[C@@H](CN(C)CCc2ccc(Cl)c(Cl)c2)Oc2c(NC(=O)c3ccncc3)cccc2C1=O`, the slope of emergence day vs concentration was 6.4.

Take `CC(C)N1C[C@@H](CN(C)Cc2ccc(Cl)cc2)Oc2c(C(=O)Nc3ccncc3)cccc2C1=O`: the slope of emergence day vs concentration was 4.59.

Regarding `CN(C)CC#Cc1cccc(-c2nc(C(=O)N[C@@H]3CCN(Cc4ccccc4)C3)cc3c2[C@@H](CCO)N(S(=O)C(C)(C)C)C3)c1` (stereo partly specified), the slope of emergence day vs concentration is 2.02.

`CC(C)N1C[C@H](CN(C)Cc2ccc(Cl)cc2)Oc2c(NC(=O)c3ccncc3)cccc2C1=O`: the slope of emergence day vs concentration was 2.02.

With `CC(C)N1C[C@@H](CN(C)Cc2ccc(Oc3ccccc3)cc2)Oc2c(NC(=O)c3ccncc3)cccc2C1=O`, the slope of emergence day vs concentration was 5.84.

Consider `CN(C)CC#Cc1cccc(-c2nc(C(=O)NCc3ccc4c(c3)OCO4)cc3c2[C@@H](CCO)N(S(=O)C(C)(C)C)C3)c1` (stereo partly specified), for which the slope of emergence day vs concentration is 4.35.

Take `CC(C)N1C[C@@H](CN(C)Cc2ccc(Cl)cc2)Oc2c(NC(=O)c3ccncc3)cccc2C1=O`: the slope of emergence day vs concentration is 2.21.
